From ChEMBL document CHEMBL2429843 (J Med Chem, 2013) come the findings set out here.

The structures appear in SMILES notation. The source made the active and inactive calls. The calls are words filed in the database; no cut-off is given here.

The nature of data set [1]: Inhibition of Haemophilus influenzae TrmD using S-[methyl-3H] adenosyl-L-methionine as substrate assessed as leucine-tRNA methylation after 1 hr by scintillation proximity assay. In a few lines:
(§1)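 Radiometric SPA: TrmD in 50 mM HEPES pH 7.5 with 5 mM MgCl2 (E. coli and K. pneumoniae 10 nM, S. aureus 10 nM, P. aeruginosa 5 nM, H. influenzae 4 nM in enzyme reagent), mixed 1:1 with a reagent of 0.05 μM [3H]SAM, 2 μM unlabelled SAM and 2 μM synthetic E. coli leucine-tRNA. Compounds are 2-fold serial DMSO dilutions. Incubation is 1 h at room temperature.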
A general note: In a scintillation proximity assay essentially only radioactivity close to the scintillant gives light.

A short description of data set [2]: Inhibition of Staphylococcus aureus TrmD using S-[methyl-3H] adenosyl-L-methionine as substrate assessed as leucine-tRNA methylation after 1 hr by scintillation proximity assay. The method in brief: as §1
A short description of data set [3]: Aqueous solubility of the compound. The class given is physicochemical. The note with it: buffer.
The nature of data set [4]: Inhibition of Escherichia coli TrmD using S-[methyl-3H] adenosyl-L-methionine as substrate assessed as leucine-tRNA methylation after 1 hr by scintillation proximity assay. In a few lines: as §1
Data set [5] is described as follows: Selectivity ratio for Escherichia coli TrmD over human SET7/9.
The target in data set [6] is T1, Histone-lysine N-methyltransferase SETD7 (Homo sapiens) (UniProt Q8WTS6).
T1 sequence (whole entry): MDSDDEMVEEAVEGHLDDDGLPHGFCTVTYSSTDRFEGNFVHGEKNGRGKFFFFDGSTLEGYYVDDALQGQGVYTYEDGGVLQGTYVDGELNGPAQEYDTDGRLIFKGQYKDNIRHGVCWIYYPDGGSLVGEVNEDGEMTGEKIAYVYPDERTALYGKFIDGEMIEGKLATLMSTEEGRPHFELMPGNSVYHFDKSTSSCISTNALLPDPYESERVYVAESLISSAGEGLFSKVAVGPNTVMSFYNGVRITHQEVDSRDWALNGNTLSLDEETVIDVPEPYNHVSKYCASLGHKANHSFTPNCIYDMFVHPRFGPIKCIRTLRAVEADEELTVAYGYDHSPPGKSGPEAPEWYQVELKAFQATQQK
Nature of the data set: Inhibition of human SET7/9 at 20 uM relative to control.

The nature of data set [7]: Dissociation constant, pKa of the compound. Type of data set: physicochemical.
Data set [8] is described as follows: Inhibition of Acinetobacter baumannii TrmD using S-[methyl-3H] adenosyl-L-methionine as substrate assessed as leucine-tRNA methylation after 1 hr by scintillation proximity assay.
A short description of data set [9]: Selectivity ratio of IC50 for Staphylococcus aureus TrmD to IC50 for Escherichia coli TrmD.
A short description of data set [10]: Inhibition of Pseudomonas aeruginosa TrmD using S-[methyl-3H] adenosyl-L-methionine as substrate assessed as leucine-tRNA methylation after 1 hr by scintillation proximity assay. In a few lines:
as §1

Data set [11] in a line: Selectivity ratio for Escherichia coli TrmD over human PRMT1.
Data set [12] can be described thus: Selectivity ratio of IC50 for Escherichia coli TrmD to IC50 for Pseudomonas aeruginosa TrmD.
The next data set concerns Klebsiella pneumoniae. Nature of the data set: Inhibition of Klebsiella pneumoniae TrmD using S-[methyl-3H] adenosyl-L-methionine as substrate assessed as leucine-tRNA methylation after 1 hr by scintillation proximity assay. In a few lines: as §1
Data set [13] has as its target Protein arginine N-methyltransferase 1 (Homo sapiens) (UniProt Q99873). Nature of the data set: Inhibition of human PRMT1 at 20 uM relative to control.
For data set [14], the target named is T1, Histone-lysine N-methyltransferase SETD7 (Homo sapiens). The data set can be described thus: Inhibition of human SET7/9.
A further data set concerns Haemophilus influenzae. Nature of the data set: Antibacterial activity against recombinant Haemophilus influenzae harboring acrB::cap mutant assessed as growth inhibition by broth microdilution method. The class given is functional. For orientation: Dilution methods test growth across graded concentrations, often in twofold steps.

A word on the IC50: it is the point on the concentration scale where inhibition reaches its midpoint. The term solubility denotes the dissolved amount per volume that the medium holds. The low end stands for little dissolved substance, the high end for much dissolved substance. As a reminder, the inhibition is the percentage by which the read-out fell short of the control. Usually pKa stands for the pH at which an ionisable group is half protonated.

Protein arginine N-methyltransferase 1 (Homo sapiens), sequence (Q99873 whole entry, looked up): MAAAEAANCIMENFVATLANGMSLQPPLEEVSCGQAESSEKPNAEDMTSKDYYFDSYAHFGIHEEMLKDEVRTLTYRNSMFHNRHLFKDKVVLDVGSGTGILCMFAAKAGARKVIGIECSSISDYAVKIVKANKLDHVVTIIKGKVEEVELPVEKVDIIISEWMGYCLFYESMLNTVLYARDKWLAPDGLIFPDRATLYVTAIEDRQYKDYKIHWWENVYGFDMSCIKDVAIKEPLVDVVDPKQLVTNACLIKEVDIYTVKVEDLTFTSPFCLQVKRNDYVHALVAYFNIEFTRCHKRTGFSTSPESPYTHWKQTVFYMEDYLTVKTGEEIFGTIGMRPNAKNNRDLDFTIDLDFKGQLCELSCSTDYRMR

Take `O=c1[nH]cnc2onc(-c3ccccc3)c12`: the IC50 in data set [1] was 1100 nM; in data set [2] it was 6700 nM; in data set [4] it was 4800 nM. The compound also gave a solubility in data set [3] above 500 µM.
As for `O=C(NCc1ccc(CNCc2ncc[nH]2)cc1)c1csc2nc[nH]c(=O)c12`, the 50% inhibitory concentration (IC50) in data set [1] amounted to 1500 nM; in [8], 230 nM; in data set [2], 8200 nM; in data set [10], 67 nM; in [4], 520 nM; in the data set on Klebsiella pneumoniae it was 310 nM. In addition, the Selectivity ratio in data set [5] and in data set [11] was 50 each time. Besides, the inhibition in data set [6] and in data set [13] was below 10% throughout. This compound also showed a pKa in [7] of 6.5. In addition, the Ratio IC50 in data set [9] stood at 5; in [12] it was 10.
As for `NCCN1CCN(Cc2ccc(CNC(=O)c3csc4nc[nH]c(=O)c34)cc2)CC1`, the IC50 was found to be 440 nM in data set [1], 2700 nM in [2] and 400 nM in data set [4]. Also, the Selectivity ratio in [5] and in [11] was 50 each time. In addition, the inhibition in data set [6] and in [13] was below 10% in each case.
As for `NCc1ccc(CNC(=O)c2csc3nc[nH]c(=O)c23)cc1`, the IC50 in [1] was found to be 560 nM; in data set [8], 610 nM; in data set [2], 4300 nM; in data set [10], 98 nM; in [4], 910 nM; in the data set on Klebsiella pneumoniae it was 830 nM. Also, the Selectivity ratio in data set [5] and in data set [11] was 50 each time. In addition, the inhibition in data set [6] and in [13] was below 10% in each case. This compound had a pKa in [7] of 14.4. For the same compound, the Ratio IC50 amounted to 5 in data set [9] and 10 in data set [12].
Compound `COc1ccc(-c2n[nH]c(N)n2)cc1` gave a solubility in data set [3] above 500 µM.
As for `NC1CCCN(Cc2ccc(CNC(=O)c3csc4nc[nH]c(=O)c34)cc2)C1` (centres undefined), the IC50 in data set [1] came out at 660 nM; in [2], 5200 nM; in [4], 330 nM. Besides, the Selectivity ratio in [5] and in data set [11] was 50 in each case. The inhibition in [6] and in [13] was below 10% throughout.
Take `O=C(NCc1ccc(CN2CC[C@H](O)C2)cc1)c1csc2nc[nH]c(=O)c12`: the IC50 stood at 600 nM in data set [1]; 630 nM in data set [8]; 6300 nM in data set [2]; 120 nM in data set [10]; 400 nM in data set [4]; 630 nM in the data set with Klebsiella pneumoniae. The Ratio IC50 is 5 in data set [9] and 10 in data set [12].
`NC1CCN(Cc2ccc(CNC(=O)c3csc4nc[nH]c(=O)c34)cc2)CC1`: the IC50 in [1] was 330 nM; in data set [8] it was 580 nM; in [2] it was 1200 nM; in [10] it was below 39 nM; in data set [4], 180 nM; in the data set with Klebsiella pneumoniae it was 350 nM. Further, the Selectivity ratio in data set [5] and in data set [11] was 50 in each case. The inhibition in data set [6] and in data set [13] was below 10% each time. The Ratio IC50 turned out to be 5 in [9] and 10 in data set [12].
As for `O=C(NCc1ccc(CN2CC[C@@H](O)C2)cc1)c1csc2nc[nH]c(=O)c12`, the IC50 in data set [1] was 420 nM; in data set [8], 240 nM; in [2] it was 2700 nM; in data set [10] it was 63 nM; in [4], 290 nM; with Klebsiella pneumoniae, 510 nM. Moreover, the Ratio IC50 in [9] is 5; in data set [12] it was 10.
Regarding `Nc1ncnc2c1ncn2[C@@H]1O[C@H](C[C@@H](N)CC[C@H](N)C(=O)O)[C@@H](O)[C@H]1O` [SINEFUNGIN], the IC50 is 1900 nM in data set [1], 160000 nM in data set [2] and 11000 nM in data set [4]. For the same compound, in data set [14], the inhibition result is “Active”.
`Cc1[nH]c2c(=O)n(C3CCNCC3)ccc2c1Cl`: the solubility in data set [3] was above 500 µM.
As for `O=C(NCc1ccc(CN2CCNCC2)cc1)c1csc2nc[nH]c(=O)c12`, the values for the IC50 in data set [1], in data set [2] and in [4] were 1600 nM, 7600 nM and 890 nM, respectively. In addition, the Selectivity ratio in [5] and in data set [11] was 50 throughout. In addition, the inhibition in data set [6] and in data set [13] was below 10% in each case.
In the case of `O=C(NCc1ccc(CN2CCC(O)CC2)cc1)c1csc2nc[nH]c(=O)c12`, the values for the IC50 in [1], in data set [2] and in data set [4] were 1300 nM, 7300 nM and 440 nM, respectively. Also, the Selectivity ratio in [5] and in [11] was 50 throughout. In addition, the inhibition in [6] and in data set [13] was below 10% each time.
`Cc1cccc2nc[nH]c(=O)c12`: in data set [3], the solubility was above 500 µM.
In [3], `c1ccc2[nH]c(-c3cnco3)cc2c1` returned a solubility above 500 µM.
`CC(=O)N1CCC(c2csc3nc[nH]c(=O)c23)C1` (centres undefined): the half-maximal inhibitory concentration (IC50) in data set [1], in data set [2] and in [4] was above 200000 nM each time.
Take `NCCNCc1ccc(CNC(=O)c2csc3nc[nH]c(=O)c23)cc1`: the half-maximal inhibitory concentration (IC50) turned out to be 330 nM in [1]; 740 nM in data set [8]; 7400 nM in data set [2]; 44 nM in [10]; 440 nM in data set [4]; 610 nM in the data set on Klebsiella pneumoniae. The Selectivity ratio in [5] and in data set [11] was 50 in each case. Also, the inhibition in data set [6] and in data set [13] was below 10% in each case. The values for the Ratio IC50 in data set [9] and in [12] were 5 and 10, respectively.
On to `O=C(NCc1ccc(CN2CCN(CCO)CC2)cc1)c1csc2nc[nH]c(=O)c12`, for which the IC50 in [1] amounted to 1600 nM; in data set [2], 14000 nM; in [4] it was 470 nM.
With `O=C1CN(Cc2ccc(CNC(=O)c3csc4nc[nH]c(=O)c34)cc2)CCN1`, the results for the IC50 in data set [1], in data set [2] and in data set [4] were 9300 nM, 22000 nM and 2800 nM, respectively.
On the same counts, the results for `Oc1ncnc2scc(-c3ccccc3)c12` are 4700 nM, 11000 nM and 17000 nM.
Turning to `O=c1[nH]cnc2scc(C3CCCC3)c12`, the figures for the IC50 in [1], in [2] and in data set [4] were 16000 nM, 21000 nM and 52000 nM, respectively.
`NC1CN(Cc2ccc(CNC(=O)c3csc4nc[nH]c(=O)c34)cc2)C1`: the IC50 came to 330 nM in [1]; 1300 nM in data set [8]; 1800 nM in [2]; 250 nM in data set [10]; 330 nM in data set [4]; 1300 nM in the data set with Klebsiella pneumoniae. The figures for the Ratio IC50 in data set [9] and in data set [12] were 5 and 10, respectively.
Regarding `O=C(NCc1ccc(CN2CCC(O)C2)cc1)c1csc2nc[nH]c(=O)c12` (centres undefined), the IC50 was 370 nM in data set [1], 4400 nM in data set [2] and 420 nM in data set [4]. Also, the Selectivity ratio in data set [5] and in data set [11] was 50 throughout. Moreover, the inhibition in [6] and in [13] was below 10% each time. Moreover, the MIC in the data set with Haemophilus influenzae was determined as 3.1 µM.
Turning to `N=C(NCc1ccc(CNC(=O)c2csc3nc[nH]c(=O)c23)cc1)NC1CC1`, the IC50 in [1] is 490 nM; in data set [2] it was 2900 nM; in data set [4], 190 nM. For the same compound, the Selectivity ratio in data set [5] and in data set [11] was 50 throughout. In addition, the inhibition in [6] and in data set [13] was below 10% throughout.
